Experimental data: ChEMBL document CHEMBL3112409, “A novel class of ion displacement ligands as antagonists of the αIIbβ3 receptor that limit conformational reorganization of the receptor” (Bioorg Med Chem Lett, 2014)
Calls of active or inactive are those of the source. The calls are words filed in the database; no cut-off is given here. Positions of bridges follow the written chain, without caps; N, C: chain ends. Non-standard residues stand in square brackets, D forms with d. Residues, ends and D or L forms follow the SMILES beside them. hArg = N=C(N)NCCCC[C@H](N)C(=O)O; Mpa = O=C(O)CCS

Legend:
[1] = Antiplatelet activity in platelet (unknown origin) assessed as inhibition of platelet aggregation; assay type: functional, cell-based
[2] = target: T1, Integrin alpha-IIb/beta-3 (Homo sapiens) (UniProt P05106+P08514); experiment: Inhibition of […] receptor (unknown origin) assessed as inhibition of platelet adhesion at 100 uM
[3] = target: T1, Integrin alpha-IIb/beta-3 (Homo sapiens); experiment: Inhibition of […] receptor (unknown origin) assessed as inhibition of platelet adhesion at 50 uM
[4] = target: T1, Integrin alpha-IIb/beta-3 (Homo sapiens); settings: 10 uM
[5] = target: T1, Integrin alpha-IIb/beta-3 (Homo sapiens); experiment: Inhibition of […] receptor (unknown origin) assessed as inhibition of platelet adhesion at 1 uM
[6] = Oral bioavailability in dog at 26.5 to 53 mg/kg; assay type: ADME, organism-based, Canis lupus familiaris; settings: in vivo
[7] = Clearance in dog at 53 mg/kg, po; assay type: ADME, organism-based, Canis lupus familiaris; design: dose 53 mg/kg, route oral; settings: in vivo
[8] = Clearance in dog at 26.5 mg/kg, po; assay type: ADME, organism-based, Canis lupus familiaris; design: dose 26.5 mg/kg, route oral; settings: in vivo
[9] = Clearance in dog at 26.5 mg/kg, iv; assay type: ADME, organism-based, Canis lupus familiaris; design: dose 26.5 mg/kg, route intravenous; settings: in vivo
Canis familiaris [10] = experiment: Volume of distribution in dog at 53 mg/kg, po; assay type: ADME, organism-based, Canis lupus familiaris; design: dose 53 mg/kg, route oral; settings: in vivo
Canis familiaris [11] = experiment: Volume of distribution in dog at 26.5 mg/kg, po; assay type: ADME, organism-based, Canis lupus familiaris; design: dose 26.5 mg/kg, route oral; settings: in vivo
[12] = AUC (infinity) in dog at 53 mg/kg, po; assay type: ADME, organism-based, Canis lupus familiaris; design: time infinity, dose 53 mg/kg, route oral; settings: plasma
[13] = Volume of distribution in dog at 26.5 mg/kg, iv; assay type: ADME, organism-based, Canis lupus familiaris; design: dose 26.5 mg/kg, route intravenous; settings: in vivo
[14] = AUC (infinity) in dog at 26.5 mg/kg, po; assay type: ADME, organism-based, Canis lupus familiaris; design: time infinity, dose 26.5 mg/kg, route oral; settings: plasma
[15] = AUC (infinity) in dog at 26.5 mg/kg, iv; assay type: ADME, organism-based, Canis lupus familiaris; design: time infinity, dose 26.5 mg/kg, route intravenous; settings: plasma
[16] = Terminal elimination rate constant in dog at 53 mg/kg, po; assay type: ADME, organism-based, Canis lupus familiaris; design: dose 53 mg/kg, route oral; settings: in vivo
[17] = Terminal elimination rate constant in dog at 26.5 mg/kg, po; assay type: ADME, organism-based, Canis lupus familiaris; design: dose 26.5 mg/kg, route oral; settings: in vivo
[18] = Terminal elimination rate constant in dog at 26.5 mg/kg, iv; assay type: ADME, organism-based, Canis lupus familiaris; design: dose 26.5 mg/kg, route intravenous; settings: in vivo
[19] = Elimination half life in dog at 53 mg/kg, po; assay type: ADME, organism-based, Canis lupus familiaris; design: dose 53 mg/kg, route oral; settings: in vivo, read-out: beta t1/2
[20] = Elimination half life in dog at 26.5 mg/kg, iv; assay type: ADME, organism-based, Canis lupus familiaris; design: dose 26.5 mg/kg, route intravenous; settings: in vivo, read-out: beta t1/2
[21] = Elimination half life in dog at 26.5 mg/kg, po; assay type: ADME, organism-based, Canis lupus familiaris; design: dose 26.5 mg/kg, route oral; settings: in vivo, read-out: beta t1/2
[22] = Cmax in dog at 53 mg/kg, po; assay type: ADME, organism-based, Canis lupus familiaris; design: dose 53 mg/kg, route oral; settings: in vivo
[23] = Cmax in dog at 26.5 mg/kg, po; assay type: ADME, organism-based, Canis lupus familiaris; design: dose 26.5 mg/kg, route oral; settings: in vivo
[24] = Tmax in dog at 53 mg/kg, po; assay type: ADME, organism-based, Canis lupus familiaris; design: dose 53 mg/kg, route oral; settings: in vivo
[25] = Cmax in dog at 26.5 mg/kg, iv; assay type: ADME, organism-based, Canis lupus familiaris; design: dose 26.5 mg/kg, route intravenous; settings: in vivo
[26] = Tmax in dog at 26.5 mg/kg, iv; assay type: ADME, organism-based, Canis lupus familiaris; design: dose 26.5 mg/kg, route intravenous; settings: in vivo
[27] = Tmax in dog at 26.5 mg/kg, po; assay type: ADME, organism-based, Canis lupus familiaris; design: dose 26.5 mg/kg, route oral; settings: in vivo
[28] = Fraction unbound in whole blood (unknown origin); assay type: ADME, tissue-based
[29] = Fraction unbound in plasma (unknown origin); assay type: ADME, cell-free
[30] = Metabolic stability in mouse hepatocytes assessed as compound remaining after 120 mins; assay type: ADME, cell-based, Hepatocyte; settings: read-out: Stability
[31] = target: Integrin alpha-V/beta-3 (Homo sapiens) (UniProt P05106+P06756); experiment: Antagonist activity at alphaVbeta3 receptor (unknown origin); assay type: protein-complex assay
Liver microsome [32] = experiment: Intrinsic clearance in human liver microsomes; assay type: ADME
How it was run: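 Liver microsomal stability run in parallel for mouse, rat and human microsomes. Intrinsic clearance reported in μL/min/mg protein, with microsomal half-life in min.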

hERG (KCNH2) = hERG (KCNH2) (Homo sapiens, UniProt Q12809); experiment: Inhibition of human ERG channel at 25 uM
hERG (KCNH2), sequence (Q12809 whole entry): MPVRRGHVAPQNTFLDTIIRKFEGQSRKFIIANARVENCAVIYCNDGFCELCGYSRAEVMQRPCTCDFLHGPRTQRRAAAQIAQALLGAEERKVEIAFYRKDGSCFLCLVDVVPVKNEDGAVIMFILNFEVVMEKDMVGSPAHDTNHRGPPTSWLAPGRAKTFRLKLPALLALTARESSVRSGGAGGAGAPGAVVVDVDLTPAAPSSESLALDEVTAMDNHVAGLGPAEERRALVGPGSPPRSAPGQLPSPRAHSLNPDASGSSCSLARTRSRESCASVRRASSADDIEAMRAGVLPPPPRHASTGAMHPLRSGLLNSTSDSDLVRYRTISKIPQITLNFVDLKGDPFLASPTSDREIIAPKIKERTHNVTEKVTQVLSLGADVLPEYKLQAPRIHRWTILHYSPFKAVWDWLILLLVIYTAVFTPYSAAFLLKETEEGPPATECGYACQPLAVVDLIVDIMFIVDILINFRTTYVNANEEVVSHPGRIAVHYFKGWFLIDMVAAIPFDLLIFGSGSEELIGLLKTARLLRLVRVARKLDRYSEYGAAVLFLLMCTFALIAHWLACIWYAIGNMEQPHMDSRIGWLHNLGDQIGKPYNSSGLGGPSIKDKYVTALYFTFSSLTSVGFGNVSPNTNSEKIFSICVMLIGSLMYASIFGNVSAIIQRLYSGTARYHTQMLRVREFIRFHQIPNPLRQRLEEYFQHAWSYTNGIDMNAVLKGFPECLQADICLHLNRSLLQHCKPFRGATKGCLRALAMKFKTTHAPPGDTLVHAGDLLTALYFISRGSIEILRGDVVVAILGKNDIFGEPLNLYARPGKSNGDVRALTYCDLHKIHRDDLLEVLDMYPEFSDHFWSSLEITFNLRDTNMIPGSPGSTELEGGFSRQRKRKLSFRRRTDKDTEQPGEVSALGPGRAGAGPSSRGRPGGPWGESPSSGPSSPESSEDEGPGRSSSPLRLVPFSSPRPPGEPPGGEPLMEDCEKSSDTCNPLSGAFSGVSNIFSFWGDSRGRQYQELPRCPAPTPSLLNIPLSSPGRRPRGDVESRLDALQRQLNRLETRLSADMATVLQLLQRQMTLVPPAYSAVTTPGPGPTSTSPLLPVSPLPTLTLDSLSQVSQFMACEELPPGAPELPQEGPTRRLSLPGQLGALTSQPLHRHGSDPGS

[33] = Thermodynamic solubility of the compound at pH 8.5 by CLND method; assay type: physicochemical; settings: buffer
How it was run: (§1)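 Triplicate solubility measurements in aqueous buffer at the pH named in each line. Quantified by chemiluminescent nitrogen detection (CLND) and reported in μg/mL. An LC method was also run alongside.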

[34] = Thermodynamic solubility of the compound at pH 12 by CLND method; assay type: physicochemical; settings: buffer; how it was run: as §1
[35] = Thermodynamic solubility of the compound at pH 7.4 by CLND method; assay type: physicochemical; settings: buffer; how it was run: as §1
[36] = Kinetic solubility of the compound at pH 12 by CLND method; assay type: physicochemical; settings: buffer
[37] = Thermodynamic solubility of the compound at pH 6.6 by CLND method; assay type: physicochemical; settings: buffer; how it was run: as §1
[38] = Kinetic solubility of the compound at pH 7.4 by CLND method; assay type: physicochemical; settings: buffer
[39] = Kinetic solubility of the compound at pH 8.5 by CLND method; assay type: physicochemical; settings: buffer
[40] = Kinetic solubility of the compound at pH 6.6 by CLND method; assay type: physicochemical; settings: buffer
[41] = Metabolic stability in mouse plasma after 60 mins; assay type: ADME, cell-free; settings: read-out: Stability
How it was run: (§2)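 Stability in mouse plasma run in triplicate; percent remaining read at 15, 60 and 120 min.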

[42] = Metabolic stability in mouse plasma after 120 mins; assay type: ADME, cell-free; settings: read-out: Stability; how it was run: as §2
[43] = Metabolic stability in mouse plasma after 15 mins; assay type: ADME, cell-free; settings: read-out: Stability; how it was run: as §2
Liver microsome [44] = experiment: Intrinsic clearance in rat liver microsomes; assay type: ADME
[45] = Intrinsic clearance in mouse liver microsomes; assay type: ADME, Microsome

C[C@H](N)C(=O)Nc1cccc(-c2nn3c(=O)cc(N4CCNCC4)nc3s2)c1
IC50 [1]: 5.87 µM | inhibition [2]: 66%

O=C(O)CNc1cccc(-c2nn3c(=O)cc(N4CCNCC4)nc3s2)c1
IC50 [1]: 2 µM | inhibition [3]: 78%

CC(C)(C)c1nn2c(=O)cc(N3CCNCC3)nc2s1
IC50 [1]: 4 µM | inhibition [3]: 35%

CCc1nn2c(=O)cc(N3CCOCC3)nc2s1
IC50 [1]: 49 µM | inhibition [2]: 20%

CCCCS(=O)(=O)N[C@@H](Cc1ccc(OCCCCC2CCNCC2)cc1)C(=O)O
inhibition [4]: 88%

NCC(=O)Nc1cc(O)cc(-c2nn3c(=O)cc(N4CCNCC4)nc3s2)c1
IC50 [1]: 0.1 µM | inhibition [5]: 69%

O=C(O)c1cccc(-c2nn3c(=O)cc(N4CCNCC4)nc3s2)c1
IC50 [1]: 80 µM | inhibition [3]: 37%

O=C(O)c1ccc(-c2nn3c(=O)cc(N4CCNCC4)nc3s2)cc1
IC50 [1]: 6.5 µM | inhibition [3]: 49%

CCc1nn2c(=O)cc(N3CCNCC3)nc2s1
IC50 [1]: 4 µM | bioavailability [6]: 92% | CL/F [7]: 18.7 mL/min/kg | CL/F [8]: 16.8 mL/min/kg | clearance [9]: 15.9 mL/min/kg | Vd (Canis familiaris [10]): 2.9476 L/kg | Vd (Canis familiaris [11]): 3.4669 L/kg | AUC(0-inf) [12]: 47200 ng·h/mL | Vd [13]: 2.37 L/kg | AUC(0-inf) [14]: 27200 ng·h/mL | AUC(0-inf) [15]: 28000 ng·h/mL | k el [16]: 0.000107 s⁻¹ | k el [17]: 8e-05 s⁻¹ | k el [18]: 0.000113 s⁻¹ | half-life [19]: 1.82 h | half-life [20]: 1.7 h | half-life [21]: 2.45 h | Cmax [22]: 11900 ng/mL | Cmax [23]: 7800 ng/mL | Tmax [24]: 0.5 h | Cmax [25]: 28800 ng/mL | Tmax [26]: 0.175 h | Tmax [27]: 0.555 h

CCc1nn2c(=O)cc(N3CCN(C)CC3)nc2s1
IC50 [1]: > 100 µM | inhibition [2]: 35%

CCc1nn2c(=O)c(F)c(N3CCNCC3)nc2s1
IC50 [1]: 8.3 µM | inhibition [2]: 41%

NCC(=O)Nc1cncc(-c2nn3c(=O)cc(N4CCNCC4)nc3s2)c1 [ZALUNFIBAN]
Fu [28]: > 85% | Fu [29]: > 30% | remaining at 2 h [30]: > 95% | Activity [31]: inactive | CLH (Liver microsome [32]): 23.2 µL/min/mg | inhibition at 25 µM (hERG (KCNH2)): < 5% | Therm_solubility [33]: > 400 µg/mL | Therm_solubility [34]: > 400 µg/mL | Therm_solubility [35]: 239.5 µg/mL | Kinetic_solubility [36]: > 57.8 µg/mL | Therm_solubility [37]: 340.4 µg/mL | Kinetic_solubility [38]: > 57.8 µg/mL | Kinetic_solubility [39]: > 57.8 µg/mL | Kinetic_solubility [40]: > 57.8 µg/mL | remaining at 1 h [41]: 99.5% | remaining at 2 h [42]: 91.7% | remaining at 0.25 h [43]: 100% | IC50 [1]: 0.045 µM | inhibition [5]: 93%

CCc1nn2c(=O)cc(N3CCCCC3)nc2s1
IC50 [1]: > 100 µM | inhibition [2]: 23%

NCC(=O)Nc1cccc(-c2nn3c(=O)cc(N4CCNCC4)nc3s2)c1
CLH (Liver microsome [44]): 2.83 µL/min/mg | inhibition at 25 µM (hERG (KCNH2)): < 5% | CLH [45]: 0.684 µL/min/mg | Therm_solubility [33]: 46.2 µg/mL | Therm_solubility [34]: > 400 µg/mL | Therm_solubility [35]: 28 µg/mL | Kinetic_solubility [36]: 43.4 µg/mL | Therm_solubility [37]: 41.8 µg/mL | Kinetic_solubility [38]: 34.6 µg/mL | Kinetic_solubility [39]: 36.1 µg/mL | Kinetic_solubility [40]: 35.8 µg/mL | remaining at 1 h [41]: 93.3% | remaining at 2 h [42]: 84.5% | remaining at 0.25 h [43]: 97.5% | inhibition [5]: 83%

O=c1cc(N2CCNCC2)nc2sc(-c3ccccc3)nn12
IC50 [1]: 3 µM | inhibition [2]: 56%

NCC(=O)Nc1cc(-c2nn3c(=O)cc(N4CCNCC4)nc3s2)ccn1
IC50 [1]: 0.033 µM | inhibition [5]: 98%

NCC(=O)Nc1cc(CO)cc(-c2nn3c(=O)cc(N4CCNCC4)nc3s2)c1
IC50 [1]: 0.075 µM | inhibition [5]: 89%

N=C(N)NCCCC[C@@H]1NC(=O)CCSSC[C@@H](C(N)=O)NC(=O)[C@@H]2CCCN2C(=O)[C@H](Cc2c[nH]c3ccccc23)NC(=O)[C@H](CC(=O)O)NC(=O)CNC1=O [EPTIFIBATIDE] ([Mpa][hArg]GDWPC-NH2; disulfide 1-7)
IC50 [1]: 0.012 µM
